Active and inactive are the calls of the source.
Columns and labels:
[1] = system: PBMC; test: Induction of IFN-gamma secretion in human PBMC; assay type: functional, cell-based
Procedure, shortened: (§1)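 Human PBMCs (5×10^6/mL; 1×10^6 per well) were cultured 24 h with TLR9 agonist 5 µg/mL or TLR7/8 agonist 100 µg/mL, alone or with antagonist at 1:4. Compounds were dissolved in PBS. Supernatant cytokines were measured by Luminex human 25-plex bead assay. One representative donor of six.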

[2] = system: PBMC; test: Induction of MIG secretion in human PBMC; assay type: functional, cell-based; procedure, shortened: as §1
[3] = system: PBMC; test: Induction of MIP1beta secretion in human PBMC; assay type: functional, cell-based; procedure, shortened: as §1
[4] = system: PBMC; test: (§2) Induction of IP10 secretion in human PBMC; assay type: functional, cell-based; procedure, shortened: as §1
[5] = system: PBMC; test: Induction of IL12 secretion in human PBMC; assay type: functional, cell-based; procedure, shortened: as §1
[6] = system: PBMC; test: Induction of TNFalpha secretion in human PBMC; assay type: functional, cell-based; procedure, shortened: as §1
[7] = system: PBMC; test: Induction of IL6 secretion in human PBMC; assay type: functional, cell-based; procedure, shortened: as §1
[8] = biological target: T1, Toll-like receptor 9 (Homo sapiens) (UniProt Q9NR96); test: Agonist activity at TLR9 in human PBMC assessed as NF-kappaB activation at 5 ug/mL; assay type: functional
T1 sequence (whole entry): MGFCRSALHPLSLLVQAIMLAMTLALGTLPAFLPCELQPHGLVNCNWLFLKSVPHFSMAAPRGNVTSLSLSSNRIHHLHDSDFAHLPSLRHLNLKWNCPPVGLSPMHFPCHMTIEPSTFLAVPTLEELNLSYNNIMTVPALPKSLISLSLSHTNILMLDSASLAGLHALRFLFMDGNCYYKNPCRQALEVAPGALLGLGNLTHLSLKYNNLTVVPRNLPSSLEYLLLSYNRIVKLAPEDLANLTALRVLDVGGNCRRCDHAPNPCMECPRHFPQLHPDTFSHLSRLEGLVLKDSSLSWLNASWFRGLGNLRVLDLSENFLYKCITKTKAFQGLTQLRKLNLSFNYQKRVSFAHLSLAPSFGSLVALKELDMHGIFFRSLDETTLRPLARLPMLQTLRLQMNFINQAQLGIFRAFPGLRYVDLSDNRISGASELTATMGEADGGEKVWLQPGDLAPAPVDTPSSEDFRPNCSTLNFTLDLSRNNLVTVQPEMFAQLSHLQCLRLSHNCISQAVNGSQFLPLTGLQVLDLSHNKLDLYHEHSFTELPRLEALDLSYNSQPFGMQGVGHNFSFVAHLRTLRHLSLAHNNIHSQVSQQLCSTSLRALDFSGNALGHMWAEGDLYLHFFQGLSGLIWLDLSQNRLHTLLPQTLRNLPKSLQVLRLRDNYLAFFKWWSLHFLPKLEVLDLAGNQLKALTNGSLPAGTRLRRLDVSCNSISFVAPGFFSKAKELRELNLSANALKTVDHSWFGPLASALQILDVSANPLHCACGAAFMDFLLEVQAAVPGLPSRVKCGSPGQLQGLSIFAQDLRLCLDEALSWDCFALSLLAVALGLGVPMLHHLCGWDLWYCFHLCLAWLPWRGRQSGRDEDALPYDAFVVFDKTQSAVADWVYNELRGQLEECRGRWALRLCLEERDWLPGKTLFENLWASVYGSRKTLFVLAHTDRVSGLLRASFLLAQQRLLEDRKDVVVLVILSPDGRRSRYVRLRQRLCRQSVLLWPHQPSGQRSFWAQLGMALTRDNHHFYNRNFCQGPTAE
Procedure, shortened: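 Human PBMCs from healthy-donor blood (Ficoll) plated at 1×10^7 cells/well, stimulated for 2 h. Nuclear extracts analysed for NF-κB binding by EMSA on native polyacrylamide gels with autoradiography. One representative donor of three.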

[9] = system: PBMC; test: Induction of MCP1 secretion in human PBMC; assay type: functional, cell-based; procedure, shortened: as §1
[10] = system: PBMC; test: as §2; assay type: functional, cell-based; procedure, shortened: as §1; remark: listed apart in the source
[11] = system: PBMC; test: Induction of IFNalpha secretion in human PBMC; assay type: functional, cell-based; procedure, shortened: as §1

Measured: Activity

Cc1cn([C@H]2C[C@H](OP(=O)(S)OC[C@H]3O[C@@H](n4ccc(N)nc4=O)C[C@@H]3OP(=O)(S)OC[C@H]3O[C@@H](n4cc(C)c(=O)[nH]c4=O)C[C@@H]3OP(=O)(S)OC[C@H]3O[C@@H](n4cnc5c(=O)[nH]c(N)nc54)C[C@@H]3OP(=O)(S)OC[C@H]3O[C@@H](n4cc(C)c(=O)[nH]c4=O)C[C@@H]3OP(=O)(S)OC[C@H]3O[C@@H](n4ccc(N)nc4=O)C[C@@H]3OP(=O)(S)OC[C@H]3O[C@@H](n4ccc5c(N)ncnc54)C[C@@H]3OP(=O)(S)OC[C@H]3O[C@@H](n4cc(C)c(=O)[nH]c4=O)C[C@@H]3OP(=O)(S)OC[C@H]3O[C@@H](n4cc(C)c(=O)[nH]c4=O)C[C@@H]3OP(=O)(S)OC[C@H]3O[C@@H](n4ccc(N)nc4=O)C[C@@H]3OP(=O)(S)OC[C@H]3O[C@@H](n4cc(C)c(=O)[nH]c4=O)C[C@@H]3OP(=O)(S)OCC(O)COP(=O)(S)O[C@H]3C[C@H](n4cc(C)c(=O)[nH]c4=O)O[C@@H]3COP(=O)(S)O[C@H]3C[C@H](n4ccc(N)nc4=O)O[C@@H]3COP(=O)(S)O[C@H]3C[C@H](n4cc(C)c(=O)[nH]c4=O)O[C@@H]3COP(=O)(S)O[C@H]3C[C@H](n4cc(C)c(=O)[nH]c4=O)O[C@@H]3COP(=O)(S)O[C@H]3C[C@H](n4ccc5c(=O)[nH]c(N)nc54)O[C@@H]3COP(=O)(S)O[C@H]3C[C@H](n4ccc(N)nc4=O)O[C@@H]3COP(=O)(S)O[C@H]3C[C@H](n4cc(C)c(=O)[nH]c4=O)O[C@@H]3COP(=O)(S)O[C@H]3C[C@H](n4cnc5c(=O)[nH]c(N)nc54)O[C@@H]3COP(=O)(S)O[C@H]3C[C@H](n4cc(C)c(=O)[nH]c4=O)O[C@@H]3COP(=O)(S)O[C@H]3C[C@H](n4ccc(N)nc4=O)O[C@@H]3COP(=O)(S)O[C@H]3C[C@H](n4cc(C)c(=O)[nH]c4=O)O[C@@H]3CO)[C@@H](CO)O2)c(=O)[nH]c1=O (stereo partly specified)
active: all assays above

Source: ChEMBL document CHEMBL1140884, “Oligodeoxyribonucleotide-based antagonists for Toll-like receptors 7 and 9” (2009)
